Test results published in publication PMC7502533 (ACS chemical biology, 2020).

Assays:
TFEB = TFEB nuclear accumulation; type: cell-based; settings: for nuclear translocation of TFEB: percentage of cells displaying TFEB nuclear accumulation, biological duplicates
Outline: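 HeLa and Neuro-2a cells were treated with the CPP combined with an endosome-priming small molecule, or with LLOME. TFEB localization was then followed over time until the protein returned to a cytoplasmic distribution.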

[1] = system: Neuro-2a and HeLa cell lines; assay: Endocytic uptake of AF488-labelled probes by flow cytometry; type: cell-based; settings: AF488-H1 added after reagent treatment, biological duplicates
Neuro-2a and HeLa = assay: Recovery of LysoTracker Green staining; type: cell-based; settings: cell line not specified; biological triplicates
Outline: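 HeLa and Neuro-2a cells were exposed to the delivery agent, or LLOME as the reference, then washed. LysoTracker was added at increasing intervals after washing, and lysosomal staining was followed over time to find when it returned to the untreated level.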

Chmp1b = Chmp1b recruitment to damaged endosomes; type: cell-based
Galectin-3 (Gal3) = assay: Gal3 recruitment to damaged endosomes; type: cell-based
[2] = cells incubated with reagent, washed and imaged, biological duplicates

Row | SMILES | additional time to return to a cytoplasmic TFEB distribution (TFEB; after the initial 3h, biological triplicates) [h] | time TFEB nuclear accumulation is steady or rising after treatment (TFEB; biological triplicates) [h] | nuclear translocation of TFEB (TFEB) | uptake of H1 [1] | recovery time of LysoTracker staining (Neuro-2a and HeLa) [h] | Chmp1b recruitment (Chmp1b; Neuro-2a) | number of Chmp1b puncta (Chmp1b; [2]) | toxicity to cells of cell penetration (cells) | Gal3 recruitment (Galectin-3 (Gal3); Neuro-2a) | Gal3 distribution / puncta (Galectin-3 (Gal3); [2])
1 | COC(=O)[C@H](CC(C)C)NC(=O)[C@@H](N)CC(C)C [LLOME, L-leucyl-L-leucine methyl ester] | 9 | 3 | triggered the nuclear translocation of TFEB | stimulated | 8 | did not trigger | trigger the recruitment of Chmp1b and Gal3 | delayed loss of viability | did not trigger | trigger the recruitment of Chmp1b and Gal3
2 | CO/C1=C\C(C)=C\[C@@H](C)[C@@H](O)[C@@H](C)C/C(C)=C/C=C/[C@H](OC)[C@@H]([C@@H](C)[C@@H](O)[C@H](C)[C@@]2(O)C[C@@H](O)[C@H](C)[C@@H](C(C)C)O2)OC1=O [bafilomycin] |  |  | positive control |  |  |  |  |  |  | 
